# Assay results of several laboratories.
# Lines come from different studies, so protocols differ.
# VIPR1: Vasoactive intestinal polypeptide receptor 1 (VIPR1, Homo sapiens, UniProt P32241)
# SULT1B1: Sulfotransferase 1B1 (SULT1B1, Homo sapiens, UniProt O43704)
Structure (SMILES),target,assay,system,setting,measurement,result
Nc1ncc(-c2nc(N3CCOCC3)nc(N3CCOCC3)n2)c(C(F)F)n1,"Uncharacterized serine/threonine-protein kinase SBK3 (SBK3, Homo sapiens, UniProt P0C264)","binding, competition with immobilised ligand",,10 µM,remaining binding,85%
COc1ncccc1-c1cnn2ccc(N3CCN(C(=O)OC(C)C)CC3)nc12,"Bone morphogenetic protein receptor type-1B (BMPR1B, Homo sapiens, UniProt O00238)","binding, competition with immobilised ligand",,1 µM,remaining binding,100%
O=[N+]([O-])c1cc[n+]([O-])c2ccccc12,"TcPGFS (Trypanosoma cruzi, UniProt Q8I6L9)","enzyme activity, inhibitor",,200 µM,remaining activity,76%
CCN(CC)CCCC[C@H](NC(=O)[C@H](CC(C)C)NC(=O)[C@H](C)NC(=O)[C@H](Cc1ccccc1)NC(=O)c1ccc(C(C)(C)C)cc1)C(=O)N[C@@H](CO)C(=O)OC,VIPR1,"ligand displacement, radioligand",,10 µM,remaining binding,110%
COc1cc(Br)cc(Br)c1Oc1cc(Br)cc(Br)c1O,SULT1B1,"enzyme activity, substrate",,,Km,24.9 µM
N=C(N)c1ccc2cc(OC(=O)c3ccc(N=C(N)N)cc3)ccc2c1,"Cathepsin S (CTSS, Homo sapiens, UniProt P25774)","enzyme activity, inhibitor",,10 µM,inhibition,8%
Cc1nn(C)cc1-c1nc2c(N3CCN(Cc4ccc(Cl)cc4)CC3)c(Cl)cnc2[nH]1,"Wee1-like protein kinase 2 (WEE2, Homo sapiens, UniProt P0C1S8)","binding, competition with immobilised ligand",,1 µM,remaining binding,99%
Oc1c(Br)cc(Br)cc1Oc1ccc(Br)cc1Br,SULT1B1,"enzyme activity, substrate",,,Km,0.172 µM
CN(C)C(=O)COC(=O)Cc1ccc(OC(=O)c2ccc(NC(=N)N)cc2)cc1,"Dipeptidyl peptidase 3 (DPP3, Homo sapiens, UniProt Q9NY33)","enzyme activity, inhibitor",,10 µM,inhibition,8%
O=C(Nc1cccnc1)N1CCC(Cc2cccc(Oc3ccc(C(F)(F)F)cn3)c2)CC1,"Fatty-acid amide hydrolase 1 (Faah, Rattus norvegicus, UniProt P97612)","enzyme activity, inhibitor",,,kinact/KI,3900 M⁻¹ s⁻¹
O=C(Nc1cccnn1)N1CCN([C@@H]2CCOc3cc(C(F)(F)F)ccc32)CC1,VIPR1,cell-free assay,,20 µM,inhibition,-11%
CN1CCN(c2cc(-c3ccncc3)c(-c3ccc4ccccc4c3)nn2)CC1,"Prokineticin receptor 1 (PROKR1, Homo sapiens, UniProt Q8TCW9)","calcium signal, agonist",PK-1,12.5 µM,activation,-0.3%
